Active and inactive are the calls of the source. The calls are words filed in the database; no cut-off is given here.

What all share (type): functional, organism-based
One test concerns sarcoma. Nature of the test: Antitumor activity against mouse Ridgeway osteogenic sarcoma cell allografted in po dosed mouse.
Another test relates to Mus musculus. Briefly: Antitumor activity against Gardner lymphosarcoma cell in po dosed mouse.
For test [1], the system named is P388. Briefly: Antitumor activity against mouse P388 cells allografted in mouse assessed as survival at 2.7 mg/kg/day after 1 day. The gist of the method:
(§1)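 P388 ascites implanted ip in mice; sulfate salts dosed either daily or as a single dose on day 1, 10 animals per group. Survivors per total were recorded, median life span was calculated using all deaths and survivors, and percent increase of life span was reported.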

Test [2] concerns P388. Briefly: Antitumor activity against mouse P388 cells allografted in mouse assessed as survival at 1.8 mg/kg/day after 1 day. The procedure, abridged:
as §1

The test system of test [3] is P388. Briefly: Antitumor activity against mouse P388 cells allografted in mouse assessed as survival at 0.10 mg/kg/day administered from day 1 to day 9. The gist of the method: as §1
The test system of test [4] is P388. Nature of the test: Antitumor activity against mouse P388 cells allografted in mouse assessed as survival at 4 mg/kg/day after 1 day. The gist of the method: as §1
The subject of test [5] is Leukemia cell. Briefly: Antitumor activity against human leukemia cells allografted in human assessed as remission of nonlymphocytic leukemia at 3 to 4 mg/m'2, iv once weekly dosed through push technique.
The test system of test [6] is Leukemia cell. Nature of the test: Antitumor activity against human leukemia cells allografted in human assessed as remission of acute lymphocytic leukemia at 3 to 4 mg/m'2, iv once weekly dosed through push technique.

Turning to `CC[C@]1(O)C[C@@H]2CN(CCc3c([nH]c4ccccc34)[C@@](C(=O)OC)(c3cc4c(cc3OC)N(C)[C@H]3[C@@](O)(C(N)=O)[C@H](O)[C@]5(CC)C=CCN6CC[C@]43[C@@H]65)C2)C1`, the result in the test with sarcoma, in the test with Mus musculus, in the test with P388 [1], in the test on P388 [2], in the test with P388 [3] and in the test with P388 [4] was inactive. Moreover, the result in the test on Leukemia cell [5] and with Leukemia cell [6] was Active.

(Values after ChEMBL document CHEMBL3272325, “Structure-activity relationships of dimeric Catharanthus alkaloids. 1. Deacetylvinblastine amide (vindesine) sulfate” (J Med Chem, 1978).)
